Experimental findings from ChEMBL document CHEMBL5055621, “Synthesis and Characterization of the Novel Rodent-Active and CNS-Penetrant P2X7 Receptor Antagonist Lu AF27139” (J Med Chem, 2021) are described below.

Usually Ki stands for the dissociation constant of the complex between target and ligand, obtained from inhibition or displacement. A word on the bioavailability: it is dose-corrected exposure relative to a reference, in per cent. Low readings indicate poor availability, high ones good availability. As a reminder, the AUC(0-t) is exposure summed from dosing to a finite time, without extrapolation to infinity. Low readings indicate low exposure, high ones high exposure. As usually defined, the Cmax is the maximum level reached in the sampled fluid or tissue. For orientation: AUC means the area under the concentration-time curve, a measure of exposure. High values mean more exposure, low ones less exposure. In general, Tmax refers to the time from dosing to the highest level.

The nature of data set [1]: Free plasma concentration in rat at 1 mg/kg, po after 2 hrs by ex vivo equilibrium dialysis. Format: ADME, organism-based. The essentials:
(§1)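 Male Sprague–Dawley rats were dosed orally at 1–100 mg/kg, and total plasma concentration was measured at 1 and 2 h. This was multiplied by fraction unbound from ex vivo equilibrium dialysis; mean ± SEM, n = 3 animals.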
(In general: In equilibrium dialysis free small molecules cross a membrane that holds back macromolecules.)

The next data set addresses Cytochrome P450 2C19 (Homo sapiens, UniProt P33261). Briefly: Inhibition of CYP2C19 (unknown origin) upto 25 uM. Format: ADME.
Data set [2] can be described thus: Free plasma concentration in rat at 1 mg/kg, po after 1 hr by ex vivo equilibrium dialysis. Format: ADME, organism-based. The essentials: as §1
For data set [3], the target named is T1, P2X purinoceptor 7 (Mus musculus, UniProt Q9Z1M0).
T1 sequence (Q9Z1M0 whole entry): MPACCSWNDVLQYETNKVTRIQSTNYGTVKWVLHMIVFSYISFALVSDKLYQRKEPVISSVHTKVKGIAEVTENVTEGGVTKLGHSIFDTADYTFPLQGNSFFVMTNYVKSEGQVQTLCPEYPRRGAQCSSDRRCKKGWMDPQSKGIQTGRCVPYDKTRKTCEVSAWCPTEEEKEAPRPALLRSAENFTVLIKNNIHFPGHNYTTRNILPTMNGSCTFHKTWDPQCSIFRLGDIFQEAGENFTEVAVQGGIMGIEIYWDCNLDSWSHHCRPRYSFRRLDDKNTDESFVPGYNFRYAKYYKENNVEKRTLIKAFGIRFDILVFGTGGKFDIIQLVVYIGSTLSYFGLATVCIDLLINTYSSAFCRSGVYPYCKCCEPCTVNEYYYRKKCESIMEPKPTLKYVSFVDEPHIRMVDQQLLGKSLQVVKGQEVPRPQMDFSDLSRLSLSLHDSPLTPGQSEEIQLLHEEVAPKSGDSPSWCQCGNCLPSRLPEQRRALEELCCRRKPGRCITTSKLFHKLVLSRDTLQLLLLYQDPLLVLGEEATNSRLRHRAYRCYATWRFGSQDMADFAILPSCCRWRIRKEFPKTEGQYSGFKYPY
The data set can be described thus: Displacement of [3H]-A-804598 from mouse P2X7 receptor expressed in HEK293 cell membrane by in vitro binding assay. Format: cell membranes. (In general: In a radioligand displacement assay an active substance lowers the binding of a labelled ligand.)

A short description of data set [4]: Absolute oral bioavailability in rat at 2 mg/kg. Format: ADME, organism-based. The note with it: in vivo. The essentials: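 Rats received 1 mg/kg iv or 2 mg/kg po. The plasma concentration–time profile was analysed by a noncompartmental model to give half-life, Cmax, Tmax and absolute oral bioavailability.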
Another data set addresses Cytochrome P450 3A4 (Homo sapiens, UniProt P08684). The data set can be described thus: Time dependent inhibition of CYP3A4 (unknown origin) upto 25 uM. It is filed as ADME.
A further data set addresses Cytochrome P450 2C9 (Homo sapiens, UniProt P11712). The data set can be described thus: Time dependent inhibition of CYP2C9 (unknown origin) upto 25 uM. It is filed as ADME.
A short description of data set [5]: Volume of distribution at steady state in rat at 1 mg/kg, iv and 2 mg/kg, po. It is filed as ADME, organism-based. The note with it: in vivo. An outline of the steps:
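Plasma concentration–time profiles were obtained in rats after an iv dose of 1 mg/kg and a po dose of 2 mg/kg. Parameters were estimated by noncompartmental analysis. In vivo work used male Sprague–Dawley rats of 150−200 g unless noted otherwise.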

Data set [6] can be described thus: Free plasma concentration in rat at 10 mg/kg, po after 1 hr by ex vivo equilibrium dialysis. It is filed as ADME, organism-based. The essentials: as §1
The nature of data set [7]: AUC (0 to 8 hrs) in female mouse at 100 mg/kg, po administered as single dose. The note with it: in vivo.
For data set [8], the target named is T2, P2X purinoceptor 7 (Rattus norvegicus, UniProt Q64663).
T2 sequence (Q64663 whole entry): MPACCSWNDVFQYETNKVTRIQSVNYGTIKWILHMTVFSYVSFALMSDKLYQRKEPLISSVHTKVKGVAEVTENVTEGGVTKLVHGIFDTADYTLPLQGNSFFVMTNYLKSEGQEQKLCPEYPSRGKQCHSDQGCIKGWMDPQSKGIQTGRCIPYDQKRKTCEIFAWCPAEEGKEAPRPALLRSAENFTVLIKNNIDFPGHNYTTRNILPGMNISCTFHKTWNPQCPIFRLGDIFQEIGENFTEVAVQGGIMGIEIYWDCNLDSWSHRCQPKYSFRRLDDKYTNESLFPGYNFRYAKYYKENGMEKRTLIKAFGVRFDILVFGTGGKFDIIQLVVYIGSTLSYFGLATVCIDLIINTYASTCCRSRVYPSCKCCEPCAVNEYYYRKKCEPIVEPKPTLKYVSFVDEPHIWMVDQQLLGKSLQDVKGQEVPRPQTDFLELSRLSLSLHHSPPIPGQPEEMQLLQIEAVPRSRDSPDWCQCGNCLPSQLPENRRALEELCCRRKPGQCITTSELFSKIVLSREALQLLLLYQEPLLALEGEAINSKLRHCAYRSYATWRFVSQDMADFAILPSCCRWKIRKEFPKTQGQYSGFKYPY
The data set can be described thus: Displacement of [3H]-A-804598 from rat P2X7 receptor expressed in HEK293 cell membrane by in vitro binding assay. Format: cell membranes.

Data set [9] is described as follows: Cmax in female mouse at 100 mg/kg, po administered as single dose. The note with it: in vivo.
Data set [10] in a line: AUC (0 to 8 hr) in male rat at 3 mg/kg, po after 7 days. It is filed as ADME, organism-based. Further details: dose 3 mg/kg, time 7 day, route po; call rule not given here. The note with it: in vivo. An outline of the steps:
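Oral dosing in male Sprague-Dawley rats (150−200 g, 7-day acclimation, standard housing) in a 7-day exploratory toxicology study.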

Data set [11] in a line: Tmax in female mouse at 100 mg/kg, po administered as single dose. The note with it: in vivo.
In a further data set the target is T3, Cytochrome P450 1A2 (Homo sapiens, UniProt P05177).
T3 sequence (P05177 whole entry): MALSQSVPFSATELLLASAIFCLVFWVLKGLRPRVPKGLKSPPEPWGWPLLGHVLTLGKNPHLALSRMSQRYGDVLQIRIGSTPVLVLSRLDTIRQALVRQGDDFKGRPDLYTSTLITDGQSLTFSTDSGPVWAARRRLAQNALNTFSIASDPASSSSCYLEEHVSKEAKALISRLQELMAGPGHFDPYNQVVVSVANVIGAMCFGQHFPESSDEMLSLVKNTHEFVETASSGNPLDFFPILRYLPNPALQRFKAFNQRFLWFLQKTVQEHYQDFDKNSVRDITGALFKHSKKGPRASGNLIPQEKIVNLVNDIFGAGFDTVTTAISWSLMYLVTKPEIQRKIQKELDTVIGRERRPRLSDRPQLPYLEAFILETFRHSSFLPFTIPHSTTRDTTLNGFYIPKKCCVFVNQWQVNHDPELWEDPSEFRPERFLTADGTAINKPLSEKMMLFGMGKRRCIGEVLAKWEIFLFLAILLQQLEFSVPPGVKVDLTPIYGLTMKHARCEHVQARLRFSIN
The data set can be described thus: Inhibition of CYP1A2 (unknown origin) upto 25 uM. It is filed as ADME.

Data set [12] is described as follows: Apparent permeability across apical to basolateral side in MDCK-MDR1 cells by LC-MS/MS analysis. The note with it: dog.

Cytochrome P450 2C9, sequence (P11712 whole entry): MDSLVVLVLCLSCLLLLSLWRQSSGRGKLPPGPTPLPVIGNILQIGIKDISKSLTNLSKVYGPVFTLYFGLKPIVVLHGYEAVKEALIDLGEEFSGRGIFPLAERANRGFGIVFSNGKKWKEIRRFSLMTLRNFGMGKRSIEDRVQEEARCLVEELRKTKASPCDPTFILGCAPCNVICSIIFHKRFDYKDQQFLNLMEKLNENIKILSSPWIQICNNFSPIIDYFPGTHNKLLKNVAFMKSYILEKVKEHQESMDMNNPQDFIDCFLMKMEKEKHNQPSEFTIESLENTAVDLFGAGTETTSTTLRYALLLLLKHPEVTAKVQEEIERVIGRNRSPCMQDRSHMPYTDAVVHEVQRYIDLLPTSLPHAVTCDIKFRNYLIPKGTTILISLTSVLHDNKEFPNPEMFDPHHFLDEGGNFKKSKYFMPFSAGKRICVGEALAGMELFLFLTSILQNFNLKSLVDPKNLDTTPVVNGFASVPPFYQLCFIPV
Cytochrome P450 3A4, sequence (P08684 whole entry): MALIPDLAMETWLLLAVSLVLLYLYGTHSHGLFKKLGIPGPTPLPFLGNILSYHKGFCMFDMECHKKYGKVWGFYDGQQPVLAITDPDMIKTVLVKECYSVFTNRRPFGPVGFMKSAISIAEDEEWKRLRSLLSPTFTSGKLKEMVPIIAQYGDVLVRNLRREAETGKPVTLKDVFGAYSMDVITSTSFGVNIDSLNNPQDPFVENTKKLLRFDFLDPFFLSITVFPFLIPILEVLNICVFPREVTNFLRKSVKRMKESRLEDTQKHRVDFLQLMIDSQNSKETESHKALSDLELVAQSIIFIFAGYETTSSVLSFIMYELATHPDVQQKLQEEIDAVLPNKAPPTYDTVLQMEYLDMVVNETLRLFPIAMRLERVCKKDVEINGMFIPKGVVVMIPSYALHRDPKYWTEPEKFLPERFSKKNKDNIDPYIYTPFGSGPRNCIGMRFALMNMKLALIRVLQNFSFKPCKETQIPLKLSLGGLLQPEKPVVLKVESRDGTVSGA
Cytochrome P450 2C19, sequence (P33261 whole entry): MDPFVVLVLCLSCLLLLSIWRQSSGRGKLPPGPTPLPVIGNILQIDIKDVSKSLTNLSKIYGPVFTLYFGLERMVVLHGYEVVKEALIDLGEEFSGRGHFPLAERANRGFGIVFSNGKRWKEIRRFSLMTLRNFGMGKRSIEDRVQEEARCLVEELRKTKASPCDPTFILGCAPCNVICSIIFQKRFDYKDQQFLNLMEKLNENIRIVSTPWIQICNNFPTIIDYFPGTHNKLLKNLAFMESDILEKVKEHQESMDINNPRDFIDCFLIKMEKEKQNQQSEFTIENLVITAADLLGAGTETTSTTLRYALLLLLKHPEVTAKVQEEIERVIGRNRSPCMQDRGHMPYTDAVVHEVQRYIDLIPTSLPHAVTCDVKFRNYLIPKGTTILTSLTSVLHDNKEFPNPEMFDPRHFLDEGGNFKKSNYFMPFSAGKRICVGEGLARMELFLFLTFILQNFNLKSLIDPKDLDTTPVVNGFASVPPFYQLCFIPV

As to `O=C(NC[C@H](c1ccc(Cl)cc1)N1CCOCC1)c1sc(-c2ncccn2)nc1C(F)(F)F`, the “Cp(f)” value in data set [1] was 22.8 nM; in data set [2], 22.4 nM; in data set [6], 381 nM. The “inhibition (INH)” value at Cytochrome P450 2C19 and at Cytochrome P450 1A2 was “Not Active” in each case. In addition, the results for the Ki on P2X purinoceptor 7 [3] and on P2X purinoceptor 7 [8] were 180 nM and 13 nM, respectively. In data set [4], this compound had a bioavailability of at least 100%. Also, the TDI result at Cytochrome P450 3A4 and at Cytochrome P450 2C9 was “Not Active” each time. The same compound displayed a Vdss in data set [5] of 0.95 L/kg. This compound also showed an AUC(0-t) at 8 h in data set [7] of 399 µM·h. The Cmax in [9] is 140000 nM. Also, the AUC at 168 h in data set [10] stood at 7.16 µM·h. Besides, in data set [11], the Tmax was 1 h. Besides, the Papp A:B in data set [12] is 15 ×10⁻⁶ cm/s.
